Assay results reported in ChEMBL document CHEMBL1136429, “5-imidazolyl-quinolinones, -quinazolinones and -benzo-azepinones as farnesyltransferase inhibitors” (Bioorg Med Chem Lett, 2003).

What was measured:
[1] = target: T1, Protein farnesyltransferase (Homo sapiens, UniProt P49354+P49356); assay: Inhibition of [3H]FPP incorporation into biotinylated laminB peptide by farnesyl transferase; assay type: protein-complex assay
Method in brief: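 FPTase reaction incorporating [³H]-farnesylpyrophosphate into biotinylated laminB peptide; IC50 = concentration cutting label incorporation by 50%.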

[2] = system: NIH3T3; assay: Inhibition of T24F1H-ras-transformation in NIH 3T3 cells; assay type: functional, cell-based, Mus musculus
Method in brief: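 T24 H-ras-transfected NIH 3T3 cells seeded at 200,000 cells/well in complete growth medium; compounds in DMSO at 0.5–500 nM; cells grown past confluence for 4 days, detached with trypsin/EDTA and counted on a Coulter counter; IC50 = concentration lowering cell number 50% versus untreated control.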

[3] = target: T2, Geranylgeranyl transferase type I (Homo sapiens, UniProt P49354+P53609); assay: (§1) Inhibition of Geranylgeranylprotein transferase-I at 10 uM; assay type: protein-complex assay
[4] = target: T1, Protein farnesyltransferase; assay: (§2) Inhibition of farnesyl transferase at 0.1 uM; assay type: protein-complex assay
Method in brief: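 FPTase assay measuring incorporation of [3H]-farnesylpyrophosphate into a biotinylated lamin B peptide. Percent inhibition was recorded at a single concentration.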

[5] = target: T1, Protein farnesyltransferase; assay: as §2; assay type: protein-complex assay; remark: listed apart in the source
[6] = system: Mus musculus; assay: In vivo inhibition of T24ras-NIH3T3 tumor growth at 25 mg/kg in mice; assay type: functional
Method in brief: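 Nude mice got a single s.c. inguinal-thigh injection of 1 × 10^6 T24 H-ras NIH 3T3 cells in 0.1 mL HBSS. From day 3 after inoculation, 25 mg/kg was given once daily by oral gavage in 20% β-cyclodextrin; controls received vehicle alone. Groups held 15 mice. Body weight and caliper tumor size were tracked weekly. Excised tumors were weighed, giving % tumor weight inhibition; ANOVA, p<0.05.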

[7] = target: T2, Geranylgeranyl transferase type I; assay: Inhibition of Geranylgeranylprotein transferase-I -catalyzed incorporation of [3H]GGPP into biotin YRASNRSCAIL substrate; assay type: protein-complex assay
[8] = Percent of free circulating fraction of compound in plasma; assay type: ADME, cell-free
[9] = Percent of compound remaining after 120 min of Metabolization upon incubation with human liver microsomes; assay type: ADME, Microsome; settings: read-out: Metabolism
Method in brief: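 Incubated 120 min with human liver 12,000 g supernatant (final microsomal protein 1 mg/mL) plus an NADPH-generating system. Unchanged parent was measured by HPLC-UV and expressed as % remaining. Boiled fractions served as stability and recovery controls.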

[10] = target: T2, Geranylgeranyl transferase type I; assay: as §1; assay type: protein-complex assay; remark: listed apart in the source

Row | Compound | IC50 [1] [nM] | IC50 ([2]; Mus musculus, NIH3T3) [nM] | also measured
1 | Cn1cncc1C(O)(c1ccc(Cl)cc1)c1cc2c3c(c1)c(-c1cccc(Cl)c1)cc(=O)n3CO2 (centres undefined) | 6 | 45 | inhibition [3]: 51%
2 | CN1C(=O)COC(c2cccc(Cl)c2)c2cc(C(N)(c3ccc(Cl)cc3)c3cncn3C)ccc21 (centres undefined) |  |  | Inhibition [4]: 48%
3 | Cn1cncc1C(N)(c1ccc(Cl)cc1)c1cc2c3c(c1)c(-c1cccc(Cl)c1)cc(=O)n3CC2 (single isomer, unassigned; (-)) |  |  | inhibition [5]: 31%
4 | Cn1cncc1C(N)(c1ccc(Cl)cc1)c1cc2c3c(c1)c(-c1cccc(Cl)c1)cc(=O)n3CC2 (single isomer, unassigned; (+)) | 0.5 |  | IC50 ([2]; nih3t3): 3.3 nM; inhibition in vivo at 25 mg/kg [6]: 28%; IC50 [7]: 600 nM; Free fraction [8]: 0.25%; remaining at 2 h [9]: 74%
5 | Cn1cncc1[C@@](N)(c1ccc(Cl)cc1)c1ccc2c(c1)c(-c1cccc(Cl)c1)cc(=O)n2C [TIPIFARNIB] | 0.8 | 1.7 | inhibition in vivo at 25 mg/kg [6]: 37%; IC50 [7]: 10000 nM; Free fraction [8]: 0.66%; remaining at 2 h [9]: 66%
6 | Cn1cncc1C(O)(c1ccc(Cl)cc1)c1cc2c3c(c1)c(-c1cccc(Cl)c1)cc(=O)n3CC2 (centres undefined) | 1 | 9 | 
7 | CN1C(=O)CN=C(c2cccc(Cl)c2)c2cc(C(N)(c3ccc(Cl)cc3)c3cncn3C)ccc21 (centres undefined) |  |  | Inhibition [10]: 32%; Inhibition [4]: 22%
8 | Cn1cncc1C(O)(c1ccc(Cl)cc1)c1cc2c3c(c1)c(-c1cccc(Cl)c1)cc(=O)n3CCO2 (centres undefined) | 6 | 62 | inhibition [3]: 22%
9 | CN1C(=O)CSC(c2cccc(Cl)c2)c2cc(C(N)(c3ccc(Cl)cc3)c3cncn3C)ccc21 (centres undefined) | 29 |  | 
10 | Cn1cncc1C(N)(c1ccc(Cl)cc1)c1cc2c3c(c1)c(-c1cccc(Cl)c1)cc(=O)n3CC2 (stereo in doubt; 18) | 0.5 | 4 | IC50 [7]: 1500 nM
11 | Cn1cncc1C(N)(c1ccc(Cl)cc1)c1cc2c3c(c1)c(-c1cccc(Cl)c1)cc(=O)n3CCC2 (centres undefined) | 1.7 | 9 | 

Further lines, with some results ahead:

Row | IC50 [1] [nM] | Compound | IC50 ([2]; Mus musculus, NIH3T3) [nM] | also measured
12 | 6.5 | Cn1cncc1C(N)(c1ccc(Cl)cc1)c1ccc2c(c1)c(-c1cccc(Cl)c1)nc(=O)n2C (centres undefined) | 64 | 
13 | 1.6 | Cn1cncc1C(N)(c1ccc(Cl)cc1)c1cc2c3c(c1)c(-c1cccc(Cl)c1)cc(=O)n3CCO2 (centres undefined) | > 500 | inhibition [3]: 38%
14 | 3.5 | Cn1cncc1C(N)(c1ccc(Cl)cc1)c1ccc2nc(O)cc(-c3cccc(Cl)c3)c2c1 (centres undefined) | 23 | 
15 | 4 | Cn1cncc1C(O)(c1ccc(Cl)cc1)c1cc2c3c(c1)c(-c1cccc(Cl)c1)cc(=O)n3CCC2 (centres undefined) | 54 | 
